8 compounds from article PMC6852796 (Asian Pacific Journal of Cancer Prevention : APJCP, 2019) can be followed below.

Series [1] is described as follows: Glycation related cytotoxicity: test compound only, no MGO. Conditions: mouse, RAW 264.7 macrophages. Type of series: cell-based, murine.
The test system of series [2] is LPS-induced nitric oxide production in RAW 264.7 macrophages. Nature of the series: Anti-inflammatory. The format is cell-based, murine. Conditions: Mus musculus, RAW264.7, 24 h, read-out: NOS-IC50 value. A digest of the protocol: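 Cells (2 x 10^5/well) were exposed to test compound (5-200 μg/mL) plus LPS 10 μg/mL for 24 h. Medium was mixed 1:1 with Griess reagent (1% sulfanilamide in 5% phosphoric acid; 0.1% naphthylethylenediamine-HCl) for 10 min at RT. A550 was read and nitrite taken from a sodium nitrite standard curve.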

A short description of series [3]: NOS related cytotoxicity, SRB viability of RAW 264.7. The format is cell-based, murine. The conditions noted are these: mouse, RAW 264.7 macrophages. The gist of the method: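 RAW 264.7 macrophages were maintained in high-glucose DMEM with 10% FBS and penicillin/streptomycin/[…] at 37 °C in humidified 5% CO2. The test compound's effect on their viability was measured by sulforhodamine B colorimetric staining, run alongside the LPS-stimulated nitrite assay.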

Series [4] in a line: Selective cytotoxicity SRB assay, periodontal fibroblasts. The format is cell-based. The conditions noted are these: human, primary periodontal ligament fibroblasts (PDL), noncancerous. A digest of the protocol: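 Primary human periodontal fibroblasts served as a noncancerous counter-screen for selective cytotoxicity. […] Assays were run in triplicate and reported as mean ± SD (n=3).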
On the technique in general: The SRB assay estimates cell density from bound dye.

Series [5] addresses T1, Crude porcine PL type II (pancreatic lipase) (Sus scrofa, UniProt P00591).
T1 sequence (P00591 1-450): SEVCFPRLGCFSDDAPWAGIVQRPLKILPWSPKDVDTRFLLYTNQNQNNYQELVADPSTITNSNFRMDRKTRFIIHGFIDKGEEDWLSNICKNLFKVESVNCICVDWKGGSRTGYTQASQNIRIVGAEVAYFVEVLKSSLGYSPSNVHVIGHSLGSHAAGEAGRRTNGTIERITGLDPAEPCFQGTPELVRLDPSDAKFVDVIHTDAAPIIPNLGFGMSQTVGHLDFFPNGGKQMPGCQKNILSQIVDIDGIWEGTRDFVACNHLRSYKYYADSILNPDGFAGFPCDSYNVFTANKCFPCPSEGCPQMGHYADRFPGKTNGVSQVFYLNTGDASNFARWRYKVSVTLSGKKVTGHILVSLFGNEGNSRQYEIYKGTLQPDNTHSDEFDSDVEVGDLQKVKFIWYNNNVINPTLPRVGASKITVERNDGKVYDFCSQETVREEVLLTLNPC
Nature of the series: In vitro PL activity spectrophotometric assay. Type of series: biochemical. The conditions noted are these: PL-IC50 value, p-NPB substrate, 37 °C.

The test system of series [6] is Methylglyoxal induced cytotoxicity in RAW264.7 murine macrophages. Briefly: Antiglycation determination via methylglyoxal induced cytotoxicity. Type of series: cell-based. Conditions: RAW264.7, MGO 300 µM, 48 hr, SRB.
Series [7] concerns RAW 264.7 murine macrophages. Nature of the series: Glycation related cytotoxicity: test compound only, no MGO. Type of series: cell-based. The conditions noted are these: RAW264.7, in absence of MGO, 48 hr, SRB.

Where “and” joins values, the source holds several entries; their conditions need not be identical. Identical values can stand only once.

In the case of `CCc1ccc(Nc2c(F)cc3c(=O)c(C(=O)O)cn(C4CC4)c3c2[N+](=O)[O-])cc1` [3a, 1-cyclopropyl-7-(4-ethyl-phenylamino)-6-fluoro-8-nitro-4-oxo-1,4-dihydro-quinoline-3-carboxylic acid], the 50% inhibitory concentration (IC50) – broadly, the concentration that inhibits the measured activity by half – at 48 h in series [1] was 437 µM and 180 µg/mL. The half-maximal inhibitory concentration (IC50) in series [2] was 309 µM and 127 µg/mL; in series [5], 21.6 µM. In series [3], this compound displayed an IC50 at 24 h of over 200 µg/mL. The half-maximal inhibitory concentration (IC50) at 72 h in series [4] was 437 µM and 180 µg/mL.

Consider `CCCCc1ccc(Nc2c(F)cc3c(=O)c(C(=O)O)cn(C4CC4)c3c2[N+](=O)[O-])cc1` [3b, 7-(4-butyl-phenylamino)-1-cyclopropyl-6-fluoro-8-nitro-4-oxo-1,4-dihydro-quinoline-3-carboxylic acid], for which the IC50 in series [2] is 10.5 µg/mL and 23.8 µM; in series [5] it was 23.1 µM and 23.2 µM. In addition, the IC50 at 24 h in series [3] was 144 µg/mL and 327 µM. The 50% inhibitory concentration (IC50) at 72 h in series [4] was 416 µM and 183 µg/mL.

`CCc1ccc(Nc2c(F)cc3c(=O)c(C(=O)O)cn(C4CC4)c3c2N)cc1` [4a, 8-amino-1-cyclopropyl-7-(4-ethyl-phenylamino)-6-fluoro-4-oxo-1,4-dihydro-quinoline-3-carboxylic acid]: the IC50 at 48 h in series [1] is 3.05 µM and 1.2 µg/mL. For the same compound, the IC50 in series [2] was 60 µM and 22.9 µg/mL; in series [5], 22.3 µM and 23.9 µM. For the same compound, the IC50 at 24 h in series [3] is over 200 µg/mL. Moreover, the IC50 at 72 h in series [4] is 37.1 µM and 14.2 µg/mL.

Take `CCCCc1ccc(Nc2c(F)cc3c(=O)c(C(=O)O)cn(C4CC4)c3c2N)cc1` [4b, 8-amino-7-(4-butyl-phenylamino)-1-cyclopropyl-6-fluoro-4-oxo-1,4-dihydro-quinoline-3-carboxylic acid]: the IC50 at 48 h in series [1] was 8.51 µM and 3.5 µg/mL. Also, the 50% inhibitory concentration (IC50) in series [2] was 29.8 µM and 12.2 µg/mL; in series [5], 74.7 µM and 69.6 µM. The half-maximal inhibitory concentration (IC50) at 24 h in series [3] was over 200 µg/mL. For the same compound, the IC50 at 72 h in series [4] was 407 µM and 167 µg/mL.

For the compound `CCc1ccc(-n2nnc3c4c(cc(F)c32)c(=O)c(C(=O)O)cn4C2CC2)cc1` [5a, 9-cyclopropyl-3-(4-ethyl-phenyl)-4-fluoro-6-oxo-6,9-dihydro-3H-[1,2,3]triazolo[4,5-h]quinoline-7-carboxylic acid], in series [1], the half-inhibitory concentration (IC50) at 48 h was 84.1 µM and 33 µg/mL. Further, the IC50 in series [2] was 51.5 µM and 20.2 µg/mL; in series [5], 95.5 µM and 95.6 µM. The IC50 at 24 h in series [3] is over 200 µg/mL. Moreover, the IC50 at 72 h in series [4] is 155 µM and 60.8 µg/mL.

In the case of `CCCCc1ccc(-n2nnc3c4c(cc(F)c32)c(=O)c(C(=O)O)cn4C2CC2)cc1` [5b, 3-(4-butyl-phenyl)-9-cyclopropyl-4-fluoro-6-oxo-6,9-dihydro-3H-[1,2,3]triazolo[4,5-h]quinoline-7-carboxylic acid], the IC50 at 48 h in series [1] was 161 µM and 67.7 µg/mL. The IC50 in series [2] is 98.8 µM and 41.5 µg/mL; in series [5] it was 88.6 µM and 88.7 µM. The compound also had an IC50 at 24 h in series [3] of over 200 µg/mL. Moreover, the IC50 at 72 h in series [4] is 42.5 µM and 17.9 µg/mL.

As for `N=C(N)NN` [Aminogaunidine, Aminoguanidine, reference compound], the Glycation-IC50 value entry in series [6] is “(0.34±0.0 µg/mL)”. Moreover, the half-inhibitory concentration (IC50) in series [6] (read-out: Glycation-IC50 value) stood at 3.1 ± 0.35 µM; in series [7] (read-out: Glycation related Cytotox.-IC50 value), 5390 ± 1350 µM. Further, the “Glycation related Cytotox.-IC50 value” in series [7] is reported as “(596.62±148.8 µg/mL )”.

For `COc1ccc2c(c1)c(CC(=O)O)c(C)n2C(=O)c1ccc(Cl)cc1` [Indomethacin, reference compound], the IC50 in series [2] is 212 µM and 75.9 µg/mL. The compound also had a half-inhibitory concentration (IC50) at 24 h in series [3] of over 200 µg/mL.
